17 compounds from ChEMBL document CHEMBL4359878, “Discovery of 4-piperazinyl-2-aminopyrimidine derivatives as dual inhibitors of JAK2 and FLT3” (Eur J Med Chem, 2019) can be followed below.

Chain of Tyrosine-protein kinase JAK2 (O60674 whole entry, the tested form may be a part): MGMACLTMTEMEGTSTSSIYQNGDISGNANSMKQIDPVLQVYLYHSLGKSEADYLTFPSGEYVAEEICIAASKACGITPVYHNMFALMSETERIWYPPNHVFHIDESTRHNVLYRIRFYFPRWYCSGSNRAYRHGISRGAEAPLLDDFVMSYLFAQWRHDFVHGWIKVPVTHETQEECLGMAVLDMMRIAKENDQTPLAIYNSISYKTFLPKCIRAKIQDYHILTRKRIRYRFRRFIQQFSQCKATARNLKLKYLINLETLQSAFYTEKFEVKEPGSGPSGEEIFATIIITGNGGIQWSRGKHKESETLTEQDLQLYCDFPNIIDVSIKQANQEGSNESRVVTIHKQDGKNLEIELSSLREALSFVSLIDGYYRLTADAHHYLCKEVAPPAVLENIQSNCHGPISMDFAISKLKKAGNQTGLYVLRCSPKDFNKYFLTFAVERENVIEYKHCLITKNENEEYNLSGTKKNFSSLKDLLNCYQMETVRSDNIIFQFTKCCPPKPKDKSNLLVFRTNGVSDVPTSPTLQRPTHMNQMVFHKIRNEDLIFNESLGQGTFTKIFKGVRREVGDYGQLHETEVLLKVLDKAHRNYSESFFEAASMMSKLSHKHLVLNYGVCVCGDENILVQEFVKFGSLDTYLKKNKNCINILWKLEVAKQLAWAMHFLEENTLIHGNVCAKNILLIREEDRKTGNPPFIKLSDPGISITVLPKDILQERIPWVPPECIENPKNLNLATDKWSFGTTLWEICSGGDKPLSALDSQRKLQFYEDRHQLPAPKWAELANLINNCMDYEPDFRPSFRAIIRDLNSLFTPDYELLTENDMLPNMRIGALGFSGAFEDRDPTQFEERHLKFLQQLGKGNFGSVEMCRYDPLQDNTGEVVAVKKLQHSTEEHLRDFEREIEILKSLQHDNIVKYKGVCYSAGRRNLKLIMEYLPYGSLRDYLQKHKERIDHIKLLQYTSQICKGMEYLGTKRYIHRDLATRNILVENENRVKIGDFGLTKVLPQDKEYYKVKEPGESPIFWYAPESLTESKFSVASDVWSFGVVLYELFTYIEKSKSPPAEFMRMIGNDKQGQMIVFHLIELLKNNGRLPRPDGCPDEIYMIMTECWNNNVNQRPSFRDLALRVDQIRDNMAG

In the first assay the target is Receptor-type tyrosine-protein kinase FLT3 (Homo sapiens) (UniProt P36888). The settings on record: at 100 nM.
Chain of Receptor-type tyrosine-protein kinase FLT3 (Homo sapiens) (P36888 whole entry): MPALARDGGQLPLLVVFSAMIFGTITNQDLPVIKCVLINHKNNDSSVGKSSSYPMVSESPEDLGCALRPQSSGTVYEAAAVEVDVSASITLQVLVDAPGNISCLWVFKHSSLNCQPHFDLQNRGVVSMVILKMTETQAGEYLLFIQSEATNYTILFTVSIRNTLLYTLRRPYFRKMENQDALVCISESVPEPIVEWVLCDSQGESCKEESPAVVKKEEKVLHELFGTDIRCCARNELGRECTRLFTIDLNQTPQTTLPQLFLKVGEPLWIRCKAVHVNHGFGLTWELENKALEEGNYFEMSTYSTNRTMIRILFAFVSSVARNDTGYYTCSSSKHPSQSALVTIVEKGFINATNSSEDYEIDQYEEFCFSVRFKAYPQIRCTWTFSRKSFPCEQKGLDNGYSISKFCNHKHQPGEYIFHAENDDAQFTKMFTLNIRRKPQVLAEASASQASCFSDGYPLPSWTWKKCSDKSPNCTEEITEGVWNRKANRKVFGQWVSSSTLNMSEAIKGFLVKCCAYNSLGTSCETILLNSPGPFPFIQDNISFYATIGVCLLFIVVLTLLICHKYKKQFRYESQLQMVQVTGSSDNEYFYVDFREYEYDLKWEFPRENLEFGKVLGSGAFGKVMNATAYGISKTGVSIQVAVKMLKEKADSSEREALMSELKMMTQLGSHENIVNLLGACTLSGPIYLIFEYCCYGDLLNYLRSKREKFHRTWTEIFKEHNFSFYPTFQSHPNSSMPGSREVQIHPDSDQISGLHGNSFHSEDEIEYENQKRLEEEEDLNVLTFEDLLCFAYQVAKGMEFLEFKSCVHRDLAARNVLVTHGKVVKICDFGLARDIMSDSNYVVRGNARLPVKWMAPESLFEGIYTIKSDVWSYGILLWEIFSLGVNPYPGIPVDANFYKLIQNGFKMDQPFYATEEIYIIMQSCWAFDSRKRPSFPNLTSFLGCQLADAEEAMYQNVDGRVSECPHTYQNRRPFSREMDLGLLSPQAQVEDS
The term inhibition denotes the relative decrease from the control value, in per cent. With `NC(=O)c1ccccc1NC(=O)N1CCN(c2ccnc(Nc3ccc(N4CCOCC4)cc3)n2)CC1`, the inhibition was 12.5%.

In turn, `CC(=O)c1ccccc1NC(=O)N1CCN(c2ccnc(Nc3ccc(N4CCOCC4)cc3)n2)CC1` yielded an inhibition of 13.8%.

`N#Cc1ccc(NC(=O)N2CCN(c3ccnc(Nc4ccc(N5CCOCC5)cc4)n3)CC2)cc1` had an inhibition of 70.8%.

In turn, `O=C(Nc1ccccc1C(F)(F)F)N1CCN(c2ccnc(Nc3ccc(N4CCOCC4)cc3)n2)CC1` gave an inhibition of 15%.

Take `CNC(=O)c1ccc(NC(=O)N2CCN(c3ccnc(Nc4ccc(N5CCOCC5)cc4)n3)CC2)cc1`: the inhibition was found to be 35.8%.

`NC(=O)c1cccc(NC(=O)N2CCN(c3ccnc(Nc4ccc(N5CCOCC5)cc4)n3)CC2)c1` yielded an inhibition of 39.8%.

For the compound `CN1CCN(c2ccc(Nc3nccc(N4CCN(C(=O)Nc5ccc(C(N)=O)cc5)CC4)n3)cc2)CC1`, the inhibition was 85%.

`O=C(Nc1ccccc1)N1CCN(c2ccnc(Nc3ccc(N4CCOCC4)cc3)n2)CC1` showed an inhibition of 27.8%.

`CC(=O)c1cccc(NC(=O)N2CCN(c3ccnc(Nc4ccc(N5CCOCC5)cc4)n3)CC2)c1` gave an inhibition of 3.3%.

The compound `O=C(Nc1ccc([N+](=O)[O-])cc1)N1CCN(c2ccnc(Nc3ccc(N4CCOCC4)cc3)n2)CC1` displayed an inhibition of 84.4%.

In turn, `CCN(CC)c1ccc(NC(=O)N2CCN(c3ccnc(Nc4ccc(N5CCOCC5)cc4)n3)CC2)cc1` gave an inhibition of 0%.

`CC(C)Oc1ccc(NC(=O)N2CCN(c3ccnc(Nc4ccc(N5CCOCC5)cc4)n3)CC2)cc1`: the inhibition was 22.9%.

`COC(=O)CNC(=O)c1ccc(NC(=O)N2CCN(c3ccnc(Nc4ccc(N5CCOCC5)cc4)n3)CC2)cc1`: the inhibition worked out at 33.1%.

With `CC(=O)c1ccc(NC(=O)N2CCN(c3ccnc(Nc4ccc(OCCCN5CCOCC5)cc4)n3)CC2)cc1`, the inhibition is 70.9%.

For `CS(=O)(=O)c1ccc(NC(=O)N2CCN(c3ccnc(Nc4ccc(N5CCOCC5)cc4)n3)CC2)cc1`, the inhibition came to 53.9%.

Consider `COc1ccc(NC(=O)N2CCN(c3ccnc(Nc4ccc(N5CCOCC5)cc4)n3)CC2)cc1`, for which the inhibition is 21.7%.

For the next assay, the system named is HEL. The experiment in a line: Antiproliferative activity against human HEL cells assessed as growth inhibition after 72 hrs by CCK-8 assay. It counts as functional.
Details: not given
A digest of the protocol:
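CCK-8 viability readout. Cells were cultured in RPMI 1640 with 10% FBS and 1% penicillin/streptomycin and seeded at 3000 (HEL), 5000 (MV4-11) or 3000 (HL60) cells/well. Increasing compound concentrations were applied for 72 h, then CCK-8 was added for a further 3 h and absorbance read at 450 nm. Inhibition = (1−A_sample/A_control)×100, normalized to DMSO controls. Value is the mean of three independent measurements, obtained by curve fitting.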
Broadly, the GI50 is the concentration at which growth is held to half of that of the control. In the case of `CN1CCN(c2ccc(Nc3nccc(N4CCN(C(=O)Nc5ccc(C(N)=O)cc5)CC4)n3)cc2)CC1`, the GI50 is over 50 µM.

With `CC(=O)c1ccc(NC(=O)N2CCN(c3ccnc(Nc4ccc(OCCCN5CCOCC5)cc4)n3)CC2)cc1`, the GI50 amounted to 10.7 µM.

Another assay has as its target Tyrosine-protein kinase JAK2 (Homo sapiens, UniProt O60674). The assay is described as follows: Inhibition of N-terminal His-tagged human JAK2 catalytic domain (826 to 1132 resiudes) expressed in baculovirus expression system at 100 nM using FAM-labeled peptide as substrate preincubated for 10 mins followed by substrate addition measured after 1 hr in presence of ATP by mobility shift assay relative to control.
Details: not given
A digest of the protocol: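 Single-concentration (100 nM) percent inhibition in the mobility-shift JAK2 assay. Enzyme was preincubated with compound for 10 min at room temperature in HEPES pH 7.5/Brij-35 buffer. FAM-peptide and ATP were then added and the reaction run for 1 h at 28 °C before EDTA stop. Inhibition = (max−conversion)/(max−min)×100. Each compound was tested at least twice and the values averaged.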
Take `N#CCNC(=O)c1ccc(-c2ccnc(Nc3ccc(N4CCOCC4)cc3)n2)cc1`: the inhibition came to 94.7%.

Regarding `NC(=O)c1ccccc1NC(=O)N1CCN(c2ccnc(Nc3ccc(N4CCOCC4)cc3)n2)CC1`, the inhibition was found to be 9.5%.

Take `CC(=O)c1ccccc1NC(=O)N1CCN(c2ccnc(Nc3ccc(N4CCOCC4)cc3)n2)CC1`: the inhibition was 18.9%.

For the compound `N#Cc1ccc(NC(=O)N2CCN(c3ccnc(Nc4ccc(N5CCOCC5)cc4)n3)CC2)cc1`, the inhibition was determined as 78%.

For `O=C(Nc1ccccc1C(F)(F)F)N1CCN(c2ccnc(Nc3ccc(N4CCOCC4)cc3)n2)CC1`, the inhibition is 21.8%.

For the compound `CNC(=O)c1ccc(NC(=O)N2CCN(c3ccnc(Nc4ccc(N5CCOCC5)cc4)n3)CC2)cc1`, the inhibition was determined as 68.1%.

Consider `NC(=O)c1cccc(NC(=O)N2CCN(c3ccnc(Nc4ccc(N5CCOCC5)cc4)n3)CC2)c1`, for which the inhibition was 74%.

Regarding `CN1CCN(c2ccc(Nc3nccc(N4CCN(C(=O)Nc5ccc(C(N)=O)cc5)CC4)n3)cc2)CC1`, the inhibition was 84%.

For `O=C(Nc1ccccc1)N1CCN(c2ccnc(Nc3ccc(N4CCOCC4)cc3)n2)CC1`, the inhibition came out at 53.7%.

Regarding `CC(=O)c1cccc(NC(=O)N2CCN(c3ccnc(Nc4ccc(N5CCOCC5)cc4)n3)CC2)c1`, the inhibition worked out at 2%.

Regarding `O=C(Nc1ccc([N+](=O)[O-])cc1)N1CCN(c2ccnc(Nc3ccc(N4CCOCC4)cc3)n2)CC1`, the inhibition was 79.3%.

Consider `CCN(CC)c1ccc(NC(=O)N2CCN(c3ccnc(Nc4ccc(N5CCOCC5)cc4)n3)CC2)cc1`, for which the inhibition amounted to 41.2%.

`CC(C)Oc1ccc(NC(=O)N2CCN(c3ccnc(Nc4ccc(N5CCOCC5)cc4)n3)CC2)cc1`: the inhibition amounted to 11.1%.

In the case of `COC(=O)CNC(=O)c1ccc(NC(=O)N2CCN(c3ccnc(Nc4ccc(N5CCOCC5)cc4)n3)CC2)cc1`, the inhibition stood at 40.6%.

`CC(=O)c1ccc(NC(=O)N2CCN(c3ccnc(Nc4ccc(OCCCN5CCOCC5)cc4)n3)CC2)cc1`: the inhibition is 60.9%.

As for `CS(=O)(=O)c1ccc(NC(=O)N2CCN(c3ccnc(Nc4ccc(N5CCOCC5)cc4)n3)CC2)cc1`, the inhibition was 75.8%.

As for `COc1ccc(NC(=O)N2CCN(c3ccnc(Nc4ccc(N5CCOCC5)cc4)n3)CC2)cc1`, the inhibition was found to be 48.7%.
